In general, LD50 refers to the dose at which mortality reaches 50%. A high value points to lower toxicity. The term IC50 denotes the concentration at which inhibition is half-maximal.

Data set [1] relates to Mus musculus. The data set can be described thus: In vivo chemotherapy of Ehrlich tumor in B6D2F1 mice at a dose of 0.42 (mmol/kg)/day expressed as number days after tumor challenge. It is filed as functional.
For data set [2], the system named is Mus musculus. Description: In vivo chemotherapy of Ehrlich tumor in B6D2F1 mice at a dose of 0.42 (mmol/kg)/day was expressed as number of survivors on 60-day/number of treated;0/8. It is filed as functional.
Data set [3] has as its system L1210. Description: Percent of control (thymidine incorporation in vitro) at 2.5 mM in L1210 leukemia cells in vitro of B6D2F1 mice. The data set is classed as functional, Mus musculus.
For data set [4], the system named is Mus musculus. The data set can be described thus: In vivo chemotherapy of Ehrlich tumor in B6D2F1 mice at a dose of 3.2 (mmol/kg)/day was expressed as number of survivors on 60-day/number of treated;2/4. It is filed as functional.
Data set [5] has as its system Mus musculus. The data set can be described thus: In vivo chemotherapy of Ehrlich tumor in B6D2F1 mice at a dose of 2.5 (mmol/kg)/day was expressed as number of survivors on 60-day/number of treated; 3/8. The data set is classed as functional.
Data set [6] has as its system Mus musculus. The data set can be described thus: In vivo chemotherapy of Ehrlich tumor in B6D2F1 mice at a dose of 2.5 (mmol/kg)/day was expressed as number of survivors on 60-day/number of treated; 5/8. The data set is classed as functional.
Data set [7] deals with Mus musculus. The data set can be described thus: In vivo chemotherapy of Ehrlich tumor in B6D2F1 mice at a dose of 3.2 (mmol/kg)/day expressed as number days after tumor challenge. It is filed as functional.
Data set [8] can be described thus: Compound was tested for lethal dose administered in single dose intraperitoneally that killed 50% of the animals. It is filed as ADME, organism-based. The following applies: mouse, in vivo, ip.
Data set [9] deals with L1210. Description: Compound was tested for concentration that inhibited thymidine incorporation in vitro by 50%. It is filed as functional, cell-based, Mus musculus. The essentials: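 Ascites L1210 cells from DBA/2 passage hosts (harvested 5 days after ip implant of 10⁶ cells), washed in 0.85% NaCl and suspended at 2 × 10⁷/mL in RPMI-1640. Exposed 1 h at 37 °C in RPMI-1640 with 10% FBS; tetra-O-acetates added from ethanol solution, free sugars dissolved directly in medium. Cells washed and plated, then pulsed with [³H]thymidine (1.0 μCi/well) for 15 h. TCA-washed cells counted by scintillation. Ethanol-matched controls. IC50 reported as mean ± SE (≥3 determinations) or range (2).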
For orientation: Incorporation of labelled thymidine or its analogues reports DNA synthesis.

For data set [10], the system named is Mus musculus. The data set can be described thus: In vivo chemotherapy of Ehrlich tumor in B6D2F1 mice at a dose of 3.7 (mmol/kg)/day expressed as number days after tumor challenge. The data set is classed as functional.
Data set [11] relates to Mus musculus. Description: In vivo chemotherapy of Ehrlich tumor in B6D2F1 mice at a dose of 3.7 (mmol/kg)/day was expressed as number of survivors on 60-day/number of treated; 1/5. The data set is classed as functional.
For data set [12], the system named is Mus musculus. Description: In vivo chemotherapy of Ehrlich tumor in B6D2F1 mice at a dose of 0.42 (mmol/kg)/day was expressed as number of survivors on 60-day/number of treated; 0/5. It is filed as functional.
Data set [13] deals with Mus musculus. Description: In vivo chemotherapy of Ehrlich tumor in B6D2F1 mice at a dose of 0.12 (mmol/kg)/day expressed as number days after tumor challenge. It is filed as functional.
Data set [14] deals with Mus musculus. Description: In vivo chemotherapy of Ehrlich tumor in B6D2F1 mice at a dose of 0.71 (mmol/kg)/day was expressed as number of survivors on 60-day/number of treated; 1/8. It is filed as functional.
Data set [15] deals with Mus musculus. The data set can be described thus: In vivo chemotherapy of Ehrlich tumor in B6D2F1 mice at a dose of 0.71 (mmol/kg)/day was expressed as number of survivors on 60-day/number of treated; 8/8. The data set is classed as functional.
Data set [16] deals with Mus musculus. Description: In vivo chemotherapy of Ehrlich tumor in B6D2F1 mice at a dose of 0.35 (mmol/kg)/day expressed as number days after tumor challenge. It is filed as functional.
Data set [17] relates to Mus musculus. The data set can be described thus: In vivo chemotherapy of Ehrlich tumor in B6D2F1 mice at a dose of 0.71 (mmol/kg)/day was expressed as number of survivors on 60-day/number of treated; 4/8. It is filed as functional.
The subject of data set [18] is Mus musculus. The data set can be described thus: In vivo chemotherapy of Ehrlich tumor in B6D2F1 mice at a dose of […] (mmol/kg)/day expressed as number days after tumor challenge. It is filed as functional.
In data set [19] the test system is Mus musculus. The data set can be described thus: In vivo chemotherapy of Ehrlich tumor in B6D2F1 mice at a dose of 0.22 (mmol/kg)/day expressed as number days after tumor challenge. It is filed as functional.
Data set [20] concerns Mus musculus. Description: In vivo chemotherapy of Ehrlich tumor in B6D2F1 mice at a dose of 0.13 (mmol/kg)/day was expressed as number of survivors on 60-day/number of treated; 3/8. It is filed as functional.
Data set [21] has as its system Mus musculus. The data set can be described thus: In vivo chemotherapy of Ehrlich tumor in B6D2F1 mice at a dose of 0.19 (mmol/kg)/day was expressed as number of survivors on 60-day/number of treated; 1/8. It is filed as functional.
The test system of data set [22] is Mus musculus. The data set can be described thus: In vivo chemotherapy of Ehrlich tumor in B6D2F1 mice at a dose of 0.19 (mmol/kg)/day expressed as 60-day survivors (number of survivors/number of treated); 1/8. The data set is classed as functional.
In data set [23] the test system is Mus musculus. The data set can be described thus: In vivo chemotherapy of Ehrlich tumor in B6D2F1 mice at a dose of 0.22 (mmol/kg)/day was expressed as number of survivors on 60-day/number of treated; 4/4.
The subject of data set [24] is Mus musculus. The data set can be described thus: In vivo chemotherapy of Ehrlich tumor in B6D2F1 mice at a dose of 0.13 (mmol/kg)/day expressed as number days after tumor challenge. It is filed as functional.

Some results are limits rather than exact numbers.

The compound `O=C(CF)NC1C(O)OC(CO)C(O)C1O` (stereo in doubt; form 1) yielded a Days in data set [1] of 2. Besides, in data set [2], the Survivors was 0. Moreover, the “Thymidine incorporation (% of control)” value in data set [3] is recorded as 93%.

As for `O=C(CBr)NC1C(O)OC(CO)C(O)C1O` (stereo in doubt; form 1), the Survivors in data set [4] stood at 2; in [5] it was 3; in data set [6], 5. Also, in data set [7], the Days was 4. The same compound showed an LD50 in data set [8] of over 3200 µmol/kg. Also, the “Thymidine incorporation (% of control)” value in data set [3] is 79%.

Turning to `CC(=O)OCC1OC(OC(C)=O)C(NC(=O)CCl)C(OC(C)=O)C1OC(C)=O` (stereo in doubt; form 1), the IC50 in data set [9] (l1210) came to 220 µM.

Consider `O=C(CCl)NC1C(O)OC(CO)C(O)C1O` (stereo in doubt; form 1), for which the “Thymidine incorporation (% of control)” value in data set [3] amounted to 51%.

`CC(=O)OCC1OC(OC(C)=O)C(NC(=O)CBr)C(OC(C)=O)C1OC(C)=O` (stereo in doubt; form 1): the LD50 in [8] came out at 240 µmol/kg.

As for `CC(=O)OCC1OC(OC(C)=O)C(NC(=O)CF)C(OC(C)=O)C1OC(C)=O` (stereo in doubt; form 2), the 50% inhibitory concentration (IC50) in data set [9] (Mus musculus, L1210) is over 1000 µM.

For the compound `O=C(CBr)NC1C(O)OC(CO)C(O)C1O` (stereo in doubt; form 2), the “Thymidine incorporation (% of control)” value in [3] is listed as 68%.

Regarding `CC(=O)OCC1OC(OC(C)=O)C(NC(=O)CCl)C(OC(C)=O)C1OC(C)=O` (stereo in doubt; form 2), in [9] (l1210), the IC50 is 425 µM.

For the compound `O=C(CCl)NC1C(O)OC(CO)C(O)C1O` (stereo in doubt; form 2), the Days in data set [10] amounted to 4. The compound further returned a Survivors in [11] of 1.

As for `CC(=O)OCC1OC(OC(C)=O)C(NC(=O)CBr)C(OC(C)=O)C1OC(C)=O` (stereo in doubt; form 2), the IC50 in [9] (l1210) was 6.5 µM.

As for `CC(=O)OCC1OC(OC(C)=O)C(NC(=O)CF)C(OC(C)=O)C1OC(C)=O` (stereo in doubt; form 3), the Survivors in data set [12] is reported as 0. Moreover, the Days in data set [13] is 1.

Regarding `O=C(CBr)NC1C(O)OC(CO)C(O)C1O` (stereo in doubt; form 3), in data set [3], the “Thymidine incorporation (% of control)” value is recorded as 95%.

Regarding `CC(=O)OCC1OC(OC(C)=O)C(NC(=O)CCl)C(OC(C)=O)C1OC(C)=O` (stereo in doubt; form 3), the IC50 in data set [9] (l1210) came to 143 µM. The Survivors is on record as 1 in data set [14], 8 in [15] and 4 in data set [17]. In data set [16], this compound displayed a Days of 3. Further, the median lethal dose (LD50) in data set [8] is 1600 µmol/kg.

Consider `O=C(CCl)NC1C(O)OC(CO)C(O)C1O` (stereo in doubt; form 3), for which the “Thymidine incorporation (% of control)” value in data set [3] was found to be 97%.

As for `CC(=O)OCC1OC(OC(C)=O)C(NC(=O)CBr)C(OC(C)=O)C1OC(C)=O` (stereo in doubt; form 3), half-maximal inhibition in data set [9] (Mus musculus, L1210) (IC50) was put at 9.4 µM. For the same compound, the results for the Days in data set [18], in data set [19] and in [24] were 3, 1 and 1, respectively. Also, the Survivors stood at 3 in data set [20], 1 in data set [21], 1 in data set [22] and 4 in data set [23].

Source of the values: ChEMBL document CHEMBL1121660, “Haloacetamido analogues of 2-amino-2-deoxy-D-mannose. Syntheses and effects on tumor-bearing mice” (J Med Chem, 1981).
